Measured values taken from ChEMBL document CHEMBL1777707, “Structure-based design, synthesis, and nonalcoholic steatohepatitis (NASH)-preventive effect of phenylpropanoic acid peroxisome proliferator-activated receptor (PPAR) α-selective agonists” (Bioorg Med Chem, 2011).
Active and inactive are the calls of the source. The calls are words filed in the database; no cut-off is given here.

Tests used:
Rattus norvegicus [1] = test: Protection against nonalcoholic steatohepatitis progression in 4 weeks choline deficient high-fat diet fed methemoglobinemic Wistar rat assessed as increase of alanine transaminase level at 1 mg/kg/day, ip administered for 6 weeks in presence of 40 mg/kg/day, ip of sodium nitrite; type: functional, organism-based
Outline: (§1)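 Rats fed CDHF diet from 6 weeks of age for 4 weeks, then kept on CDHF over a 6-week period with daily ip NaNO2 40 mg/kg to cause methemoglobinemia; treated group also got compound 1 mg/kg/day. Controls were normal chow, CDHF alone and NASH. Housed singly, 12-h light-dark cycle, food and water ad libitum. Endpoints taken at study end.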

Rattus norvegicus [2] = test: (§2) Protection against nonalcoholic steatohepatitis progression in 4 weeks choline deficient high-fat diet fed methemoglobinemic Wistar rat assessed as prevention of nodule formation in liver at 1 mg/kg/day, ip administered for 6 weeks by hematoxylin and eosin staining in presence of 40 mg/kg/day, ip of sodium nitrite; type: functional, organism-based; outline: as §1
Rattus norvegicus [3] = test: as §2, with “liver atrophy” for “nodule”, “formation” for “formation in liver”; type: functional, organism-based; outline: as §1
[4] = molecular target: T1, Peroxisome proliferator-activated receptor alpha (Homo sapiens, UniProt Q07869); test: Agonist activity at Gal4-fussed PPARalpha expressed in human HEK293 cells by reporter gene assay; type: functional, cell-based
T1 sequence (Q07869 whole entry): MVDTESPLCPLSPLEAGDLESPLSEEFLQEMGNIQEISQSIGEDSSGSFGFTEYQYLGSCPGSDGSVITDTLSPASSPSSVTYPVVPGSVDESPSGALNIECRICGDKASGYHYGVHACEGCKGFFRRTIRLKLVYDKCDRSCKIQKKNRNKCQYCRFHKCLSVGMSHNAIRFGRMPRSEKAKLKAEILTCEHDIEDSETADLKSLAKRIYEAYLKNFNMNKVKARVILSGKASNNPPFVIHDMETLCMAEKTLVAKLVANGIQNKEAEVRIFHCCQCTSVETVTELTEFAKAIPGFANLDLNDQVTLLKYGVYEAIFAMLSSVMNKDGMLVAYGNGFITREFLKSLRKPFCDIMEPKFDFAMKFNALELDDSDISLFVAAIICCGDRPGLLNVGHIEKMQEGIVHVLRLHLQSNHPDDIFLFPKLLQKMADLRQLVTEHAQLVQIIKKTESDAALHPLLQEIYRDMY
Outline: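 Transient transfection of HEK-293 cells with PPAR-GAL4 chimeric receptor plus reporter. EC50 is the molar concentration giving 50% of maximal reporter activity; racemates tested as such.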

Rattus norvegicus [5] = test: Protection against nonalcoholic steatohepatitis progression in 4 weeks choline deficient high-fat diet fed methemoglobinemic Wistar rat assessed as increase of aspartate amino transferase level at 1 mg/kg/day, ip administered for 6 weeks in presence of 40 mg/kg/day, ip of sodium nitrite; type: functional, organism-based; outline: as §1
[6] = Selectivity ratio EC50 for Gal4-fussed PPARdelta to EC50 for Gal4-fussed PPARalpha
[7] = molecular target: T2, Peroxisome proliferator-activated receptor delta (Homo sapiens, UniProt Q03181); test: Agonist activity at Gal4-fussed PPARdelta expressed in human HEK293 cells by reporter gene assay; type: functional, cell-based
T2 sequence (Q03181 whole entry): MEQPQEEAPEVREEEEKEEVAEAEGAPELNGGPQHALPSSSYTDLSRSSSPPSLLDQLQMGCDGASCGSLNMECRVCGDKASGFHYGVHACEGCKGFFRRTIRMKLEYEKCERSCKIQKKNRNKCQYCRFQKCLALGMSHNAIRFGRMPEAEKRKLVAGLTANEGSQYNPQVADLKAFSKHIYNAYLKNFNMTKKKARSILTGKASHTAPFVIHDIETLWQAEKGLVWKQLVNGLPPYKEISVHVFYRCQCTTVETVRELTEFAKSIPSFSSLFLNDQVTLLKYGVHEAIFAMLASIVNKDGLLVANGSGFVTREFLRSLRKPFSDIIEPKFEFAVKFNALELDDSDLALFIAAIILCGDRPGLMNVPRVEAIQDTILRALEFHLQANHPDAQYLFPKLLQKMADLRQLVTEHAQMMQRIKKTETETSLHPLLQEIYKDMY

Rattus norvegicus [8] = test: Protection against nonalcoholic steatohepatitis progression in 4 weeks choline deficient high-fat diet fed methemoglobinemic Wistar rat assessed as prevention of liver fibrosis at 1 mg/kg/day, ip administered for 6 weeks by Masson Trichrome staining in presence of 40 mg/kg/day, ip of sodium nitrite; type: functional, organism-based; outline: as §1
Rattus norvegicus [9] = test: Protection against nonalcoholic steatohepatitis progression in 4 weeks choline deficient high-fat diet fed methemoglobinemic Wistar rat assessed as increase of liver function at 1 mg/kg/day, ip administered for 6 weeks in presence of 40 mg/kg/day, ip of sodium nitrite; type: functional, organism-based; outline: as §1
Rattus norvegicus [10] = test: Protection against nonalcoholic steatohepatitis progression in 4 weeks choline deficient high-fat diet fed methemoglobinemic Wistar rat assessed as increase of alkaline phosphatase level at 1 mg/kg/day, ip administered for 6 weeks in presence of 40 mg/kg/day, ip of sodium nitrite; type: functional, organism-based; outline: as §1
[11] = molecular target: T3, Peroxisome proliferator-activated receptor gamma (Homo sapiens, UniProt P37231); test: Agonist activity at Gal4-fussed PPARgamma expressed in human HEK293 cells by reporter gene assay; type: functional, cell-based
T3 sequence (P37231 whole entry): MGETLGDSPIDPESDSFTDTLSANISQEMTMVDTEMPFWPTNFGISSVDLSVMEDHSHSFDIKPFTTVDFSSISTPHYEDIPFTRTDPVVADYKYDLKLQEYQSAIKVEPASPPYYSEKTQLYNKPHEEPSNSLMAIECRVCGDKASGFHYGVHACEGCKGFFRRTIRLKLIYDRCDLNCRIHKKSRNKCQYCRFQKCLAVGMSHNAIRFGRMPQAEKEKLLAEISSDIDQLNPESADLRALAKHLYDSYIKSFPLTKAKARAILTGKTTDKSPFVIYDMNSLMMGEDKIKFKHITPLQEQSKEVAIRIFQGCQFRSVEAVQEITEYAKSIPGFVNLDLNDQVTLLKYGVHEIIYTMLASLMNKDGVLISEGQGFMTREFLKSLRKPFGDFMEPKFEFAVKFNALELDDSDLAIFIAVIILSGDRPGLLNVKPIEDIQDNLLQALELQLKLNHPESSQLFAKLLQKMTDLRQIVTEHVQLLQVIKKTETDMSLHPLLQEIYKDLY

Rattus norvegicus [12] = test: Protection against nonalcoholic steatohepatitis progression in 4 weeks choline deficient high-fat diet fed methemoglobinemic Wistar rat assessed as prevention of liver necrosis at 1 mg/kg/day, ip administered for 6 weeks by Masson Trichrome staining in presence of 40 mg/kg/day, ip of sodium nitrite; type: functional, organism-based; outline: as §1
Rattus norvegicus [13] = test: as §2, with “effect on features” for “prevention”, “fatty” for “nodule formation in”; type: functional, organism-based; outline: as §1

| EC50 [4] | EC50 [7] | EC50 [11] | Compound | other results |
| --- | --- | --- | --- | --- |
| 5 nM | 300 nM | 920 nM | CC[C@@H](Cc1ccc(OC)c(CNC(=O)c2ccc(Oc3ccc(F)cc3)cc2)c1)C(=O)O | Activity (Rattus norvegicus [1]): Active; Activity (Rattus norvegicus [2]): Active; Activity (Rattus norvegicus [3]): Active; Activity (Rattus norvegicus [5]): Active; Ratio EC50 [6]: 25; Activity (Rattus norvegicus [8]): Active; Activity (Rattus norvegicus [9]): Active; Activity (Rattus norvegicus [10]): Active; Activity (Rattus norvegicus [12]): Active; Activity (Rattus norvegicus [13]): inactive |
| 15 nM | 580 nM | 830 nM | CC[C@@H](Cc1ccc(OC)c(CNC(=O)c2ccc(Oc3ccc(Cl)cc3)cc2)c1)C(=O)O |  |
| 29 nM | 800 nM | 990 nM | CC[C@@H](Cc1ccc(OC)c(CNC(=O)c2ccc(Oc3ccc(Br)cc3)cc2)c1)C(=O)O |  |
| 8.8 nM | 120 nM | 820 nM | CCC(Cc1ccc(OC)c(CNC(=O)c2ccc(Oc3ccccc3)cc2)c1)C(=O)O (racemic) |  |
| 12 nM | 110 nM | 4400 nM | CCC(Cc1ccc(OC)c(CNC(=O)c2ccc(OC(F)(F)F)cc2)c1)C(=O)O (racemic) |  |
| 41 nM | 4800 nM | 4600 nM | CCC(Cc1ccc(OC)c(CNC(=O)c2cccc(Oc3ccccc3)c2)c1)C(=O)O (racemic) |  |
| 3600 nM | > 10000 nM | > 10000 nM | CCC(Cc1ccc(OC)c(CNC(=O)c2ccccc2Oc2ccccc2)c1)C(=O)O (racemic) |  |
| 74 nM | 4100 nM | 710 nM | CCC(Cc1ccc(OC)c(CNC(=O)c2cccc(-c3ccccc3)c2)c1)C(=O)O (racemic) |  |
| 3600 nM | > 10000 nM | > 10000 nM | CCC(Cc1ccc(OC)c(CNC(=O)c2ccccc2-c2ccccc2)c1)C(=O)O (racemic) |  |
| 52 nM | 1400 nM | 460 nM | CCC(Cc1ccc(OC)c(CNC(=O)c2ccc(OCc3ccccc3)cc2)c1)C(=O)O (racemic) |  |
| 60 nM | 1400 nM | 780 nM | CCC(Cc1ccc(OC)c(CNC(=O)c2ccc(OCCc3ccccc3)cc2)c1)C(=O)O (racemic) |  |
|  | 360 nM | 9600 nM | CCC(Cc1ccc(OC)c(CNC(=O)c2ccc(C)cc2)c1)C(=O)O (racemic) |  |
|  |  | > 10000 nM | CCC(Cc1ccc(OC)c(CNC(=O)c2ccccc2)c1)C(=O)O (racemic) |  |
| 7.6 nM |  | 340 nM | CCC(Cc1ccc(OC)c(CNC(=O)c2ccc(-c3ccccc3)cc2)c1)C(=O)O (racemic) |  |
